Calls of active or inactive are those of the source. No cut-off for these calls is given here.

Data set [1] has as its target T1, Alpha-ketoglutarate-dependent dioxygenase FTO (Homo sapiens, UniProt Q9C0B1). As to the kind of experiment: Inhibition of FTO (unknown origin) (31 to 505 residues) expressed in Escherichia coli BL21 (DE3) cells assessed as reduction in 3-meT substrate demethylation by measuring demethylation ratio at 80 uM incubated for 17 hrs at 16 degC by HPLC method. Set-up: scale not given: the % may be the effect or the level left. In a few lines: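 Preliminary screen with FTO and 3meT substrate (0.1 mg/mL stock) in MES, FeSO4, αKG and L-ascorbate; inhibitor added from a 4 mM DMSO stock, with DMSO alone as control. Incubated 17 h at 16 °C, centrifuged, then analysed by C18 reverse-phase HPLC (water/methanol gradient). Demethylated fraction of substrate reported.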
Target sequence in this assay (Q9C0B1 whole entry, looked up, the tested form may be a part): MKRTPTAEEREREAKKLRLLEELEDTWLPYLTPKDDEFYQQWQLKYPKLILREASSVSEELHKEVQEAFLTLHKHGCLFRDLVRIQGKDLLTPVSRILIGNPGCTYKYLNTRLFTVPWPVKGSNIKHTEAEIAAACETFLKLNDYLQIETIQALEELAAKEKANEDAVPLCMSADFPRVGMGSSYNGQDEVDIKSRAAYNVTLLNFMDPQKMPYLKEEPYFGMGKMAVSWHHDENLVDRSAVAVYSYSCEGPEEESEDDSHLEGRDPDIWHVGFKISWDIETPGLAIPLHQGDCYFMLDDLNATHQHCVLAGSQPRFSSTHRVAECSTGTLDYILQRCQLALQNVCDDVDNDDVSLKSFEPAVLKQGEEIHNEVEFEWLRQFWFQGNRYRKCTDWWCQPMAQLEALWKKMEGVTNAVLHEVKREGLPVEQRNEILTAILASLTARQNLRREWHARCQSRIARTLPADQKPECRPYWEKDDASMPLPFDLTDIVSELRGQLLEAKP

The target in data set [2] is T1, Alpha-ketoglutarate-dependent dioxygenase FTO. As to the kind of experiment: biochemical.
Target sequence in this assay (Q9C0B1 whole entry, the tested form may be a part): as the sequence (Q9C0B1 whole entry, looked up, the tested form may be a part) above
Data set [3] concerns Alpha-ketoglutarate-dependent dioxygenase FTO (Homo sapiens), Q9C0B1 [R96Q]. As to conditions: 3T3-L1, 10 uM.
Sequence of Alpha-ketoglutarate-dependent dioxygenase FTO (Homo sapiens), Q9C0B1 [R96Q] (Q9C0B1 whole entry R96Q): as the sequence (Q9C0B1 whole entry, looked up, the tested form may be a part) above, with R96Q counted along it
The target of data set [4] is Alpha-ketoglutarate-dependent dioxygenase FTO (Mus musculus) (UniProt Q8BGW1). Nature of the data set: Inhibition of FTO in mouse 3T3L1 cells increase in […] m6A modified mRNA levels at 10 uM incubated for 48 hrs by dot blot method. The format is cell-based. As to conditions: 3T3-L1. In short, it runs like this: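 3T3-L1 preadipocytes stably transfected with empty pcDNA3.1, WT-FTO or R96Q-FTO were grown in high-glucose DMEM/10% FBS. Post-confluent cells were differentiated 48 h with insulin, dexamethasone and IBMX, then given 10 μM compound plus insulin for 48 h. mRNA m6A was quantified as relative integrated optical density; mean ± SEM, n = 4.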
Sequence of Alpha-ketoglutarate-dependent dioxygenase FTO (Mus musculus) (Q8BGW1 whole entry): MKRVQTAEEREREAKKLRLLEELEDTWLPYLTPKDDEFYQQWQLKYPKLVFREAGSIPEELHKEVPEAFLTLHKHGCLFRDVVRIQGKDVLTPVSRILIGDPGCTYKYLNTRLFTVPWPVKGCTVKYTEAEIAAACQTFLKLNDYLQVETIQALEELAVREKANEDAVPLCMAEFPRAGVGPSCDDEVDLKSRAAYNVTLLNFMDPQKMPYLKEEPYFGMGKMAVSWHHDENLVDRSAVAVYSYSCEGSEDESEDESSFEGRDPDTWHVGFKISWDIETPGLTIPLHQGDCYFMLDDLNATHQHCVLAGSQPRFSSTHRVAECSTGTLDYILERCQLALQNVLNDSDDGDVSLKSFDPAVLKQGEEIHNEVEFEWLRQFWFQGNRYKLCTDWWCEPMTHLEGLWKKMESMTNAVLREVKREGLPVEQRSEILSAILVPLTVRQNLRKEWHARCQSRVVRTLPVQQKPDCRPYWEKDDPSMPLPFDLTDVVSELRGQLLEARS

The target of data set [5] is T1, Alpha-ketoglutarate-dependent dioxygenase FTO. The following applies: BL21-DE3, 80 uM.
Target sequence in this assay (Q9C0B1 whole entry, looked up, the tested form may be a part): as the sequence (Q9C0B1 whole entry, looked up, the tested form may be a part) above
For data set [6] the target is unchanged. Nature of the data set: Binding affinity to FTO (unknown origin) (31 to 505 residues) expressed in Escherichia coli BL21 (DE3) by ITC method. In a few lines:
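ITC at 25 °C. Cell contained 140 μM FTO (residues 31–505, His/Ni-resin and ion-exchange purified from E. coli BL21(DE3) after IPTG induction) in 25 mM HEPES pH 7.5, 100 mM NaCl, 10 mM β-mercaptoethanol, 10% DMSO. Titrant was the same buffer with 1.5 mM ligand, given as one 0.4 μL then 2.0 μL injections every 150 s at 750 rpm. Buffer-only dilution heats subtracted before fitting Kd.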
Target sequence in this assay (Q9C0B1 whole entry, the tested form may be a part): as the sequence (Q9C0B1 whole entry, looked up, the tested form may be a part) above

A short description of data set [7]: Cytotoxicity against mouse 3T3L1 cells assessed as effect on cell morphology at 1 to 20 uM incubated for 8 days. The following applies: 3t3-l1, 192 h. The format is cell-based. In short, it runs like this:
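3T3-L1 preadipocytes were exposed to 1, 10 or 20 μM for 8 days. Cell health was judged from morphology.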

The target of data set [8] is T1, Alpha-ketoglutarate-dependent dioxygenase FTO. The following applies: 3T3-L1, 10 uM.
Target sequence in this assay (Q9C0B1 whole entry, looked up, the tested form may be a part): as above

Take `O=C(Nc1cc(Cl)c(O)cc1O)C1(c2ccc(Br)cc2)CCC1`: in data set [1], the Activity worked out at 31.3%.
Take `O=C(Nc1cc(Cl)c(O)cc1O)C1(c2cccc3ccccc23)CCC1`: the Activity in data set [1] came to 39%.
For the compound `O=C(Nc1cc(Cl)c(O)cc1O)C1(c2cccc(C(F)(F)F)c2)CCC1`, the Activity in data set [1] is 29.8%.
Still for that read-out and setting: with `O=C(Nc1cc(Cl)c(O)cc1O)C1(c2ccc([N+](=O)[O-])cc2)CCC1` the figure was 46.9%; with `O=C(Nc1cc(Cl)c(O)cc1O)C1(c2ccccc2Cl)CCC1`, 16.9%.
For `O=C(Nc1cc(Cl)c(O)cc1O)C1(c2cc(C(F)(F)F)cc(C(F)(F)F)c2)CCC1`, the Activity in data set [1] is 61.9%.
As to `O=C(Nc1cc(Cl)c(O)cc1O)C1(c2ccc(Cl)cc2)CCC1`, in data set [1], the Activity stood at 29.2%.
Turning to `O=C(Nc1cc(Cl)c(O)cc1O)C1(c2ccc(O)cc2)CCC1`, in data set [1], the Activity came to 17.8%.
For `CCCCc1ccc(C2(C(=O)Nc3cc(Cl)c(O)cc3O)CCC2)cc1`, in data set [1], the Activity is 22.2%.
On the same count and under the same terms, with `O=C(Nc1cc(Cl)c(O)cc1O)C1(c2c(F)cccc2F)CCC1` the figure was 15.2%.
With `O=C(Nc1cc(Cl)c(O)cc1O)C1(c2ccccc2)CCC1`, the IC50 in data set [2] turned out to be 4.95 µM. Besides, the inhibition entry in data set [3], in data set [4] and in data set [8] was “Active” throughout. In addition, the Activity was 14.4% in data set [1] and “Non-toxic” in data set [7]. Further, in data set [5], the inhibition result is “Dose-dependent effect”. Further, in data set [6], the Kd came to 13 µM.
For `O=C(Nc1cc(Cl)c(O)cc1O)C1(c2cccc(Br)c2)CCC1`, the Activity in data set [1] stood at 18.7%.
Same read-out and setting: the figure for `O=C(Nc1cc(Cl)c(O)cc1O)C1(c2ccccc2Br)CCC1` is 21.6%; for `O=C(Nc1cc(Cl)c(O)cc1O)C1(c2cccc(O)c2)CCC1` it is 25.8%.
Take `CCCCc1cccc(C2(C(=O)Nc3cc(Cl)c(O)cc3O)CCC2)c1`: in data set [1], the Activity was found to be 18.2%.
`O=C(Nc1cc(Cl)c(O)cc1O)C1(c2ccc([N+](=O)[O-])cc2[N+](=O)[O-])CCC1`: in data set [1], the Activity is 26.1%.
On the same count and under the same terms, with `O=C(Nc1cc(Cl)c(O)cc1O)C1(c2c(Cl)cccc2Cl)CCC1` the figure was 15.4%; with `O=C(Nc1cc(Cl)c(O)cc1O)C1(c2ccc3ccccc3c2)CCC1`, 18.4%.
As to `O=C(Nc1cc(Cl)c(O)cc1O)C1(c2cccc(Oc3ccccc3)c2)CCC1`, the Activity in data set [1] worked out at 17.3%.
On to `O=C(Nc1cc(Cl)c(O)cc1O)C1(c2cccc(Cl)c2)CCC1`, for which the Activity in data set [1] is 16.9%.
